Experimental data as given in ChEMBL document CHEMBL4118285, “Synthesis and antibacterial activity of novel ketolides with 11,12-quinoylalkyl side chains” (2018).
≈ marks a conversion by molar mass, not a printed value.

How the values were obtained:
Format in all cases: functional
Streptococcus pyogenes [1] = assay: Antibacterial activity against erythromycin-sensitive Streptococcus pyogenes 11L264 by broth microdilution method
Summary of the method: (§1)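 MICs were determined by broth microdilution following CLSI recommendations, with clarithromycin and telithromycin run as reference antibiotics.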

Haemophilus influenzae [2] = assay: Antibacterial activity against azithromycin-resistant Haemophilus influenzae 11Q373 by broth microdilution method
Summary of the method: (§2)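 MIC values were determined by broth microdilution following Clinical and Laboratory Standards Institute (CLSI) recommendations.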

[3] = tested on: Staphylococcus epidermidis; assay: Antibacterial activity against methicillin-sensitive Staphylococcus epidermidis 11X315 by broth microdilution method; summary of the method: as §2
Staphylococcus aureus [4] = assay: Antibacterial activity against methicillin-resistant Staphylococcus aureus 11B117 by broth microdilution method; summary of the method: as §2
Streptococcus pneumoniae [5] = assay: Antibacterial activity against erythromycin-sensitive Streptococcus pneumoniae 11G364 by broth microdilution method; summary of the method: as §1
Staphylococcus aureus [6] = assay: Antibacterial activity against methicillin-sensitive Staphylococcus aureus 11B122 by broth microdilution method; summary of the method: as §1
Streptococcus pneumoniae [7] = assay: Antibacterial activity against erythromycin-resistant Streptococcus pneumoniae 11 J011 by broth microdilution method; summary of the method: as §2
Haemophilus influenzae [8] = assay: Antibacterial activity against azithromycin-sensitive Haemophilus influenzae 11P042 by broth microdilution method; summary of the method: as §1
[9] = tested on: Staphylococcus epidermidis; assay: Antibacterial activity against methicillin-resistant Staphylococcus epidermidis 11C176 by broth microdilution method; summary of the method: as §2
Streptococcus pyogenes [10] = assay: Antibacterial activity against erythromycin-resistant Streptococcus pyogenes 11 N369 by broth microdilution method; summary of the method: as §2
Streptococcus pyogenes [11] = assay: Antibacterial activity against […] Streptococcus pyogenes 12-8 by broth microdilution method; summary of the method: as §1
Staphylococcus aureus [12] = assay: Antibacterial activity against methicillin-resistant Staphylococcus aureus ATCC 33591 by broth microdilution method; summary of the method: as §2
Staphylococcus aureus [13] = assay: Antibacterial activity against methicillin-sensitive Staphylococcus aureus ATCC 29213 by broth microdilution method; summary of the method: as §1
Pseudomonas aeruginosa = assay: Antibacterial activity against Pseudomonas aeruginosa ATCC 27853 by broth microdilution method; summary of the method: as §1
Streptococcus pyogenes [14] = assay: Antibacterial activity against methicillin-resistant Streptococcus pyogenes 12-1 by broth microdilution method; summary of the method: as §2
Escherichia coli = assay: Antibacterial activity against extended spectrum beta-lactamases non-producing Escherichia coli ATCC 25922 by broth microdilution method; summary of the method: as §1
Klebsiella pneumoniae = assay: Antibacterial activity against extended spectrum beta-lactamases producing Klebsiella pneumoniae ATCC 700603 by broth microdilution method; summary of the method: as §1
[15] = tested on: Staphylococcus epidermidis; assay: Antibacterial activity against methicillin-sensitive Staphylococcus epidermidis ATCC 12228 by broth microdilution method; summary of the method: as §1
Moraxella catarrhalis [16] = assay: Antibacterial activity against clarithromycin-sensitive Moraxella catarrhalis 12-1 by broth microdilution method; summary of the method: as §1
Moraxella catarrhalis [17] = assay: Antibacterial activity against clarithromycin-resistant Moraxella catarrhalis 12-2 by broth microdilution method; summary of the method: as §2
[18] = tested on: Staphylococcus epidermidis; assay: Antibacterial activity against methicillin-resistant Staphylococcus epidermidis 13-3 by broth microdilution method; summary of the method: as §2

Row | SMILES | MIC (Streptococcus pyogenes [1]) [µg/mL] | MIC (Haemophilus influenzae [2]) [µg/mL] | MIC [3] [µg/mL] | MIC (Staphylococcus aureus [4]) [µg/mL] | MIC (Streptococcus pneumoniae [5]) [µg/mL] | MIC (Staphylococcus aureus [6]) [µg/mL] | MIC (Streptococcus pneumoniae [7]) [µg/mL] | MIC (Haemophilus influenzae [8]) [µg/mL] | MIC [9] [µg/mL] | MIC (Streptococcus pyogenes [11]) [µg/mL] | MIC (Staphylococcus aureus [12]) [µg/mL] | MIC (Staphylococcus aureus [13]) [µg/mL] | MIC (Pseudomonas aeruginosa) [µg/mL] | MIC (Streptococcus pyogenes [14]) [µg/mL] | MIC (Escherichia coli) [µg/mL] | MIC (Klebsiella pneumoniae) [µg/mL] | MIC [15] [µg/mL] | MIC (Moraxella catarrhalis [16]) [µg/mL] | MIC (Moraxella catarrhalis [17]) [µg/mL] | MIC [18] [µg/mL] | other results
1 | CC[C@H]1OC(=O)[C@H](C)C(=O)[C@H](C)[C@@H](O[C@@H]2O[C@H](C)C[C@H](N(C)C)[C@H]2O)[C@](C)(OC)C[C@@H](C)C(=O)[C@H](C)[C@H]2N(CCCCc3cnc4ccccc4c3)C(=O)O[C@]12C | 0.008 (≈ 0.0101 µM) | 4 (≈ 5.03 µM) | 0.062 (≈ 0.0779 µM) | 64 (≈ 80.4 µM) | ≤ 0.004 | 0.125 (≈ 0.157 µM) | 0.062 (≈ 0.0779 µM) | 0.5 (≈ 0.628 µM) | 0.062 (≈ 0.0779 µM) |  |  |  |  |  |  |  |  |  |  |  | MIC (Streptococcus pyogenes [10]): 0.5 µg/mL (≈ 0.628 µM)
2 | CC[C@H]1OC(=O)[C@H](C)C(=O)[C@H](C)[C@@H](O[C@@H]2O[C@H](C)C[C@H](N(C)C)[C@H]2O)[C@](C)(OC)C[C@@H](C)C(=O)[C@H](C)[C@H]2N(CC/C=C/c3cncc4ccccc34)C(=O)O[C@]12C |  |  |  |  |  |  |  |  |  | 0.015 (≈ 0.0189 µM) | 64 (≈ 80.6 µM) | 0.015 (≈ 0.0189 µM) | 32 (≈ 40.3 µM) | 64 (≈ 80.6 µM) | 16 (≈ 20.2 µM) | 64 (≈ 80.6 µM) | 0.03 (≈ 0.0378 µM) | 0.015 (≈ 0.0189 µM) | 32 (≈ 40.3 µM) | 64 (≈ 80.6 µM) | 
3 | CC[C@H]1OC(=O)[C@H](C)C(=O)[C@H](C)[C@@H](O[C@@H]2O[C@H](C)C[C@H](N(C)C)[C@H]2O)[C@](C)(OC)C[C@@H](C)C(=O)[C@H](C)[C@H]2N(CC/C=C/c3cncc4cc(C)ccc34)C(=O)O[C@]12C |  |  |  |  |  |  |  |  |  | 0.015 (≈ 0.0186 µM) | 64 (≈ 79.2 µM) | 0.06 (≈ 0.0743 µM) | 64 (≈ 79.2 µM) | 64 (≈ 79.2 µM) | 64 (≈ 79.2 µM) | > 256 | 0.06 (≈ 0.0743 µM) | 0.015 (≈ 0.0186 µM) | 32 (≈ 39.6 µM) | 128 (≈ 158 µM) | 
4 | CC[C@H]1OC(=O)[C@H](C)C(=O)[C@H](C)[C@@H](O[C@@H]2O[C@H](C)C[C@H](N(C)C)[C@H]2O)[C@](C)(OC)C[C@@H](C)C(=O)[C@H](C)[C@H]2N(CC/C=C/c3cncc4ccc(OCc5ccccc5)cc34)C(=O)O[C@]12C |  |  |  |  |  |  |  |  |  | 0.125 (≈ 0.139 µM) | 8 (≈ 8.89 µM) | 1 (≈ 1.11 µM) | > 256 | 8 (≈ 8.89 µM) | > 256 | > 256 | 1 (≈ 1.11 µM) | 1 (≈ 1.11 µM) | 4 (≈ 4.44 µM) | 8 (≈ 8.89 µM) | 
5 | CC[C@H]1OC(=O)[C@@](C)(F)C(=O)[C@H](C)[C@@H](O[C@@H]2O[C@H](C)C[C@H](N(C)C)[C@H]2O)[C@](C)(OC)C[C@@H](C)C(=O)[C@H](C)[C@H]2N(CC/C=C/c3cnc4ccccc4c3)C(=O)O[C@]12C |  |  |  |  |  |  |  |  |  | 0.015 (≈ 0.0185 µM) | 32 (≈ 39.4 µM) | 0.015 (≈ 0.0185 µM) | 16 (≈ 19.7 µM) | 16 (≈ 19.7 µM) | 8 (≈ 9.85 µM) | 32 (≈ 39.4 µM) | 0.015 (≈ 0.0185 µM) | 0.015 (≈ 0.0185 µM) | 16 (≈ 19.7 µM) | 32 (≈ 39.4 µM) | 
6 | CC[C@H]1OC(=O)[C@H](C)C(=O)[C@H](C)[C@@H](O[C@@H]2O[C@H](C)C[C@H](N(C)C)[C@H]2O)[C@](C)(OC)C[C@@H](C)C(=O)[C@H](C)[C@H]2N(CC/C=C/c3cnc4ccccc4c3)C(=O)O[C@]12C | ≤ 0.004 | 4 (≈ 5.04 µM) | 0.062 (≈ 0.0781 µM) | 64 (≈ 80.6 µM) | ≤ 0.004 | 0.125 (≈ 0.157 µM) | 0.031 (≈ 0.039 µM) | 1 (≈ 1.26 µM) | 0.062 (≈ 0.0781 µM) |  |  |  |  |  |  |  |  |  |  |  | MIC (Streptococcus pyogenes [10]): 0.25 µg/mL (≈ 0.315 µM)
7 | CC[C@H]1OC(=O)[C@H](C)C(=O)[C@H](C)[C@@H](O[C@@H]2O[C@H](C)C[C@H](N(C)C)[C@H]2O)[C@](C)(OC)C[C@@H](C)C(=O)[C@H](C)[C@H]2N(CC/C=C/c3cncc4cc(OC)ccc34)C(=O)O[C@]12C |  |  |  |  |  |  |  |  |  | 0.015 (≈ 0.0182 µM) | 64 (≈ 77.7 µM) | 0.06 (≈ 0.0728 µM) | 64 (≈ 77.7 µM) | 32 (≈ 38.8 µM) | 64 (≈ 77.7 µM) | > 256 | 0.015 (≈ 0.0182 µM) | 0.015 (≈ 0.0182 µM) | 8 (≈ 9.71 µM) | 64 (≈ 77.7 µM) | 
8 | CC[C@H]1OC(=O)[C@H](C)C(=O)[C@H](C)[C@@H](O[C@@H]2O[C@H](C)C[C@H](N(C)C)[C@H]2O)[C@](C)(OC)C[C@@H](C)C(=O)[C@H](C)[C@H]2N(CCCOc3cnc4ccccc4c3)C(=O)O[C@]12C | 0.008 (≈ 0.01 µM) | 8 (≈ 10 µM) | 0.062 (≈ 0.0777 µM) | > 64 | ≤ 0.004 | 0.125 (≈ 0.157 µM) | 0.062 (≈ 0.0777 µM) | 1 (≈ 1.25 µM) | 0.25 (≈ 0.313 µM) |  |  |  |  |  |  |  |  |  |  |  | MIC (Streptococcus pyogenes [10]): 1 µg/mL (≈ 1.25 µM)
9 | CC[C@H]1OC(=O)[C@H](C)C(=O)[C@H](C)[C@@H](O[C@@H]2O[C@H](C)C[C@H](N(C)C)[C@H]2O)[C@](C)(OC)C[C@@H](C)C(=O)[C@H](C)[C@H]2N(CC/C=C/c3cncc4cc(OCc5ccccc5)ccc34)C(=O)O[C@]12C |  |  |  |  |  |  |  |  |  | 0.25 (≈ 0.278 µM) | 8 (≈ 8.89 µM) | 1 (≈ 1.11 µM) | > 256 | 8 (≈ 8.89 µM) | > 256 | > 256 | 1 (≈ 1.11 µM) | 0.5 (≈ 0.555 µM) | 8 (≈ 8.89 µM) | 16 (≈ 17.8 µM) | 
10 | CC[C@H]1OC(=O)[C@H](C)C(=O)[C@H](C)[C@@H](O[C@@H]2O[C@H](C)C[C@H](N(C)C)[C@H]2O)[C@](C)(OC)C[C@@H](C)C(=O)[C@H](C)[C@H]2N(CC/C=C/c3cncc4ccc(-c5ccccc5)cc34)C(=O)O[C@]12C |  |  |  |  |  |  |  |  |  | 0.125 (≈ 0.144 µM) | 4 (≈ 4.6 µM) | 1 (≈ 1.15 µM) | > 256 | 8 (≈ 9.19 µM) | > 256 | > 256 | 0.5 (≈ 0.575 µM) | 0.125 (≈ 0.144 µM) | 2 (≈ 2.3 µM) | 8 (≈ 9.19 µM) | 
11 | CC[C@H]1OC(=O)[C@H](C)C(=O)[C@H](C)[C@@H](O[C@@H]2O[C@H](C)C[C@H](N(C)C)[C@H]2O)[C@](C)(OC)C[C@@H](C)C(=O)[C@H](C)[C@H]2N(CCCNc3cnc4ccccc4c3)C(=O)O[C@]12C | 0.031 (≈ 0.0389 µM) | 8 (≈ 10 µM) | 0.5 (≈ 0.627 µM) | > 64 | 0.016 (≈ 0.0201 µM) | 0.5 (≈ 0.627 µM) | 0.5 (≈ 0.627 µM) | 8 (≈ 10 µM) | 0.5 (≈ 0.627 µM) |  |  |  |  |  |  |  |  |  |  |  | MIC (Streptococcus pyogenes [10]): 64 µg/mL (≈ 80.3 µM)
12 | CC[C@H]1OC(=O)[C@H](C)C(=O)[C@H](C)[C@@H](O[C@@H]2O[C@H](C)C[C@H](N(C)C)[C@H]2O)[C@](C)(OC)C[C@@H](C)C(=O)[C@H](C)[C@H]2N(CCCOc3ccc4cccnc4c3)C(=O)O[C@]12C |  |  |  |  |  |  |  |  |  | 0.015 (≈ 0.0188 µM) | 256 (≈ 321 µM) | 0.015 (≈ 0.0188 µM) | 32 (≈ 40.1 µM) | > 256 | 16 (≈ 20.1 µM) | 128 (≈ 160 µM) | 0.03 (≈ 0.0376 µM) | 0.015 (≈ 0.0188 µM) | 64 (≈ 80.2 µM) | > 256 | 
13 | CC[C@H]1OC(=O)[C@@](C)(F)C(=O)[C@H](C)[C@@H](O[C@@H]2O[C@H](C)C[C@H](N(C)C)[C@H]2O)[C@](C)(OC)C[C@@H](C)C(=O)[C@H](C)[C@H]2N(CCCOc3cnc4ccccc4c3)C(=O)O[C@]12C |  |  |  |  |  |  |  |  |  | 0.015 (≈ 0.0184 µM) | 64 (≈ 78.4 µM) | 0.015 (≈ 0.0184 µM) | 16 (≈ 19.6 µM) | 64 (≈ 78.4 µM) | 8 (≈ 9.8 µM) | 32 (≈ 39.2 µM) | 0.015 (≈ 0.0184 µM) | 0.015 (≈ 0.0184 µM) | 64 (≈ 78.4 µM) | 128 (≈ 157 µM) | 
